AI-2 QS modul – Vibrio harveyi AI-2 quorum sensing modulators, primary screen, JMH597 strain, luminescence/OD600 ratio | Vibrio harveyi JMH597 AI-2 luminescence/OD600 ratio, 9 h; stronger effect = lower value; strain lacks LuxN and CqsS sensors; 0 = neutral-control median | activity change, % at 7.5 µM | 300,000 tested, 0.4% active; in the data active = activity change below about -75%, passing the limit was not always enough; inconclusive = no clear call, values can overlap the other calls;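 note: luminescence divided by OD600 gain over 9 h not by final OD600 alone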
GSK3beta inhib – human GSK3beta kinase inhibitors, primary screen, biochemical, cell-free homogeneous, HTS | AID 2097, 2009 | 300,000 tested, 0.038% active | GST-GSK3beta kinase, ADP-Glo luminescence, 60 min; stronger effect = lower value | Glycogen synthase kinase-3 beta (Homo sapiens), P49841 | activity score (negative = inhibition), % at 10 µM;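 active = more than half of replicate wells score below -50%, meaning over 50% inhibition versus plate controls; inconclusive = some replicates but at most half score below -50%; inactive = no replicate scores below -50%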;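 note: 0% = median DMSO wells and -100% = median GW8510 positive control wells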
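Assay system: GST-tagged human GSK3beta kinase, cell-free; Input: 1.6 ng GSK3beta; Medium: Tris/MgCl2 kinase buffer; Timing: 60 min enzyme reaction, room temperature; Signal: ADP-Glo luminescence quantifying ADP generated by kinase; Evaluation: score relative to plate controls; Benchmarks: DMSO neutral wells and GW8510 at 20 µM as positive.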
GSK3 alpha inh – blockers of GSK3A enzyme activity – biochemical, luminescence, cell-free homogeneous, HTS, primary screen | Glycogen synthase kinase-3 alpha (Homo sapiens), P49840 | GSK-3 alpha kinase, ADP-Glo luminescence, 60 min | inhibition, % at 10 µM | 320,000 tested, 0.1% active;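 active = more than half of replicates show inhibition above 20%; inconclusive = some but at most half of replicates above 20% inhibition; inactive = no replicate shows inhibition above 20%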;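 note: GST-tagged GSK-3 alpha with peptide substrate and 25 µM ATP; 0% = DMSO neutral wells and 100% = GW8510 positive control wells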
Target sequence (P49840 whole entry, looked up): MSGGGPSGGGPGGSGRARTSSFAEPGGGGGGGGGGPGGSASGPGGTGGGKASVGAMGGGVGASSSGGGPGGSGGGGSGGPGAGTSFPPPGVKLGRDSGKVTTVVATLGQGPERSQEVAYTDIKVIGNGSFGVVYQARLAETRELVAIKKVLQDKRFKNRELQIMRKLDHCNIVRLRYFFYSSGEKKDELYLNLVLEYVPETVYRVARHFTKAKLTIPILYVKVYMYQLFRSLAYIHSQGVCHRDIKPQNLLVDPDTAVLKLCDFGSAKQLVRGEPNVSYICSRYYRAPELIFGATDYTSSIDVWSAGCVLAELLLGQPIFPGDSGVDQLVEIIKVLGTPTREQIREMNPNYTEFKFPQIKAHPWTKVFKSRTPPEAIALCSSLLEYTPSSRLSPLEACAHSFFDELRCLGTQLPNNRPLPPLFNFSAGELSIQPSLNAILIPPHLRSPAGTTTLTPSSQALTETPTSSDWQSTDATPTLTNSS
Rce1 inhib – yeast Rce1p protease inhibitors, primary screen, biochemical, fluorescence, cell-free homogeneous; CAAX prenyl protease 2 (Saccharomyces cerevisiae (strain ATCC 204508 / S288c)), Q03530; yeast membranes, quenched prenylated peptide cleavage fluorescence; calls only; 290,000 tested, 0.27% active; AID 2563, 2010;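 active = fall in fluorescence gain of 50% or more versus controls, with final raw signal at or below 3038400; inconclusive = same 50% fall but final raw signal above 3038400; inactive = fall in fluorescence gain under 50%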;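 note: plate controls were neutral control wells for no effect and wells lacking membranes for full effect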
STK33 inh – inhibitors of purified STK33 kinase, primary screen, biochemical, ADP-Glo luminescence, homogeneous, cell-free | MBP phosphorylation | inhibition, % at 10 µM | 320,000 tested, 0.073% active | AID 2661, 2010;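 active = inhibition at or above 25%, using the most active replicate where run in duplicate; inactive = inhibition below 25%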
DYRK1A inh – rat Dyrk1A kinase inhibitors, primary screen, biochemical, single point, plate reader. inhibition, % at 12.5 µM. ADP-Glo luminescence, NFATc1 peptide. Dual specificity tyrosine-phosphorylation-regulated kinase 1A (Rattus norvegicus), Q63470. 310,000 tested, 0.43% active; in the data active = inhibition above about 50%;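 note: plate controls were vehicle with enzyme for no effect and no enzyme for full effect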
JMH597 growth – Vibrio harveyi growth inhibition, confirmation, counter-screen for AI-2 quorum sensing project, JMH597 strain, OD600 absorbance; shares compounds with AI-2 QS modul; 9 h; lacks LuxN and CqsS sensors; growth inhibition, % at 7.5 µM; 750 tested, 1% active;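 active = every replicate shows growth inhibition above 50%; inconclusive = at least half, but not all, replicates pass that cutoff; inactive = fewer than half of replicates pass it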
BB721 const-QS lum – luminescence inhibition in constitutive-on V. harveyi, confirmation, counter-screen for LuxS inhibitor project, strain BB721, luminescence readout. 750 tested, 95% active. AID 2727, 2010. Vibrio harveyi BB721 luminescence, 9 h. shares compounds with AI-2 QS modul. inhibition, % at 7.5 µM;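 active = inhibition above about 80% in every replicate, not just on average, limit read from the data; inconclusive = at least half of replicates past the limit, but not all; inactive = fewer than half of replicates past the limit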
BB721 growth – growth inhibition of V. harveyi BB721, confirmation, cytotoxicity control for AI-2 quorum sensing inhibitors, strain BB721, absorbance OD600; 750 tested, 3% active; shares compounds with AI-2 QS modul; growth inhibition, % at 7.5 µM; Vibrio harveyi BB721 growth, 9 h;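 active = every replicate shows growth inhibition above 50%; inconclusive = at least half but not all replicates above 50% inhibition; inactive = under half of replicates above 50% inhibition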
JMH597 AI-2 mod – Vibrio harveyi AI-2 signaling luminescence modulation – JMH597 strain, confirmation. AID 2736, 2010. shares compounds with AI-2 QS modul. inhibition, % at 7.5 µM. Vibrio harveyi JMH597 AI-2 quorum sensing luminescence, 9 h; luxN and CqsS knockout, AI-2 only. 750 tested, 97% active;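 active = every replicate shows more than 75% inhibition of signal versus neutral control wells; inconclusive = half to three quarters of replicates exceed 75% inhibition; inactive = fewer than half of replicates exceed 75% inhibition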
Active calls of the source: *; i = inactive; ? = inconclusive; . = no result shown. Rows were chosen to be rich in hits. Some 0.99% of all compounds tested hit in one or more screens of this group.

SMILES | AI-2 QS modul | GSK3beta inhib | GSK3 alpha inh | Rce1 inhib | STK33 inh | DYRK1A inh | JMH597 growth | BB721 const-QS lum | BB721 growth | JMH597 AI-2 mod
O=c1[nH]c(/C=C2\C=Nc3ccccc32)c(O)n1Cc1ccccc1F | 8 | 0 | -1 | i | -2 | 1 | . | . | . | .
O=C(Cc1ccc(Cl)cc1)N/N=C/c1cccc(O)c1 | -95* | -1 | 13 | i | 1 | 12 | 12 | 97* | 1 | 98*
CCC1CCCCN1CC(=O)c1c(C)[nH]c2cc(C)ccc12 (stereo not drawn) | 15 | -7 | 2 | i | -1 | 6 | . | . | . | .
O=C(NCc1cccs1)Nc1ccc(Cl)cc1 | ? | 4 | -3 | i | -2 | 3 | 34 | 94* | 60* | 91*
Cc1nc(-c2cccnc2)sc1C(=O)Nc1cccc(C(F)(F)F)c1 | -86* | -1 | . | i | 0 | 15 | -15 | 85* | 10 | 89*
CC1(c2ccc(Cl)cc2)NC(=O)N(CC(=O)Nc2ccc(F)cc2)C1=O (stereo not drawn) | -78* | 1 | -2 | i | -1 | 1 | -12 | 86* | -15 | 89*
CCNC(=S)Nc1ccc(Cc2nc3ccccc3[nH]2)cc1 | 11 | 2 | -1 | i | 0 | 2 | . | . | . | .
C(=C\c1nc(-c2ccccc2)no1)/c1ccccc1 | -88* | 0 | -4 | i | 0 | -5 | 11 | 95* | 13 | 96*
COc1ccc(S(=O)(=O)c2nnn(-c3cccc(Cl)c3)c2N)cc1 | ? | 0 | -1 | i | -1 | 0 | 1 | 99* | -70 | 100*
CCOc1ccc(/C=C2\SC(N3CCc4ccccc4C3)=NC2=O)cc1 | 22 | -1 | -2 | i | -1 | 13 | . | . | . | .
Cc1ccc(CC(=O)NNC(=O)c2ccncc2)cc1C | 6 | 3 | -4 | i | -1 | -6 | . | . | . | .
O=[N+]([O-])c1cc(/C=N/O)ccc1SCc1ccccc1Cl | 8 | 4 | 0 | i | 1 | 9 | . | . | . | .
COc1ccccc1C(=O)Nc1nc(-c2ccc3c(c2)OCCO3)cs1 | 18 | 0 | -1 | i | -1 | 24 | . | . | . | .
CN(C)S(=O)(=O)c1ccc(NC(=O)COc2ncnc3sccc23)cc1 | -97* | 0 | -2 | i | 1 | . | -2 | 100* | 5 | 100*
Cc1ncn(-c2ccc(C(=O)Oc3ccccc3)cn2)n1 | -87* | 3 | -1 | i | 0 | 2 | 19 | 93* | 1 | 96*
Cc1ccc(/C=N/Nc2ncnc3nc[nH]c23)cc1 | -8 | -36 | 41 | i | 5 | 42 | . | . | . | .
CC(C)c1ccc(CCNC(=O)CSC(=S)N2CCCC2)cc1 | 12 | 2 | -1 | i | -1 | 7 | . | . | . | .
O=[N+]([O-])c1ccc(NCCCNS(=O)(=O)c2ccccc2)cc1 | ? | -3 | 2 | i | -2 | 5 | 11 | 97* | 6 | 97*
N#Cc1nc(-c2ccccc2)oc1NCc1ccco1 | ? | -2 | 6 | i | -1 | 11 | 6 | 90* | 3 | 93*

High-throughput results from PubChem.
